Test results published in ChEMBL document CHEMBL1154610, “Discovery and preclinical evaluation of [4-[[1-(3-fluorophenyl)methyl]-1H-indazol-5-ylamino]-5-methylpyrrolo[2,1-f][1,2,4]triazin-6-yl]carbamic acid, (3S)-3-morpholinylmethyl ester (BMS-599626), a selective and orally efficacious inhibitor of human epidermal growth factor receptor 1 and 2 kinases” (J Med Chem, 2009).

Biological target: Receptor tyrosine-protein kinase erbB-2 (Homo sapiens, UniProt P04626)
Test: Inhibition of human recombinant HER2 expressed in Sf9 cells by liquid scintillation counting
Settings: not given

Sequence of Receptor tyrosine-protein kinase erbB-2 (P04626 whole entry): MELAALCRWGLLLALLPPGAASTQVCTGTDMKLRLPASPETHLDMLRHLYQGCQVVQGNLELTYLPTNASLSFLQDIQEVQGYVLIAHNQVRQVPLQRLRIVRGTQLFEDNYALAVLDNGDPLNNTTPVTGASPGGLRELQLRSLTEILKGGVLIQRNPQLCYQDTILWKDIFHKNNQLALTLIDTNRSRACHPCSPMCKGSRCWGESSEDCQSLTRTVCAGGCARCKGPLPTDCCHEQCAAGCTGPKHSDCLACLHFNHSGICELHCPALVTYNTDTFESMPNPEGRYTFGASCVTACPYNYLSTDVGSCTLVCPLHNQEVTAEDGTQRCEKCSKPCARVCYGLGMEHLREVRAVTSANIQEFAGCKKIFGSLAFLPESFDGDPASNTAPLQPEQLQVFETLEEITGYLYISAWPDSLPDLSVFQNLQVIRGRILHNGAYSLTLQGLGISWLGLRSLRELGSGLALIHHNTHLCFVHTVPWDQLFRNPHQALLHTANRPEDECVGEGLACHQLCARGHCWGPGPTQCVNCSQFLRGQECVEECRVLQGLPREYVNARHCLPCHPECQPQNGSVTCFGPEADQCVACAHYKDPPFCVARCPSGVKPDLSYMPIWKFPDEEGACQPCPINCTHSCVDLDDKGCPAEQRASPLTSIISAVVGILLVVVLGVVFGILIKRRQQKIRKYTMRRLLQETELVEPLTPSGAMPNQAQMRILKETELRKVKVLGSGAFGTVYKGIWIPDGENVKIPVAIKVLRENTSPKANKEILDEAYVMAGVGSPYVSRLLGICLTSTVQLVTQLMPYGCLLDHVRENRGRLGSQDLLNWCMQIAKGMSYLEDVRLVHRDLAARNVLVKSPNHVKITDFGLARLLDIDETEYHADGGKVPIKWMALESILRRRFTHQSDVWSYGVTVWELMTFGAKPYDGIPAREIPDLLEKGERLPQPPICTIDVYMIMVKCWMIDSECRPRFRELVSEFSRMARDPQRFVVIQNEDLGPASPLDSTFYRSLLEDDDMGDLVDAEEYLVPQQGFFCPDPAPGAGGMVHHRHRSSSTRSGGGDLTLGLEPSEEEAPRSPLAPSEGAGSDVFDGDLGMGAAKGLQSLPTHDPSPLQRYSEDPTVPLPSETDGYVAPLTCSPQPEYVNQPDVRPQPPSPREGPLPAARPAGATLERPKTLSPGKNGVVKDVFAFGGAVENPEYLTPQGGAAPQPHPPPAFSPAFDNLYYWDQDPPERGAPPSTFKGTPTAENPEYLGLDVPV

Point of comparison: `CCC1=C2C(Nc3ccc4c(cnn4Cc4ccccc4)c3)=NC=NC2N=C1NC(=O)OCCN1CCNCC1` (centres undefined), IC50 18 nM. Against it:
- CCc1c(NC(=O)OC[C@@H]2COCCN2)cn2ncnc(Nc3ccc4c(cnn4Cc4ccccc4)c3)c12 — within 1.5-fold, 21 nM
- CCC1=C2C(Nc3ccc4c(cnn4Cc4ccccc4)c3)=NC=NC2N=C1NC(=O)OCCC1CCNCC1 (centres undefined) — 2.1-fold higher, 37 nM
- CCC1=C2C(Nc3ccc4c(cnn4Cc4ccccc4)c3)=NC=NC2N=C1NC(=O)OCCN1CCOCC1 (centres undefined) — 4.3-fold higher, 77 nM
- CCC1=C2C(Nc3ccc4c(cnn4Cc4ccccc4)c3)=NC=NC2N=C1NC(=O)O[C@H]1CC[C@@](C)(N)CC1 (some centres undefined) — within 1.5-fold, 20 nM
- CCC1=C2C(Nc3ccc4c(cnn4Cc4ccccc4)c3)=NC=NC2N=C1NC(=O)OCCN1CCCCC1 (centres undefined) — 1.6-fold higher, 28 nM

System: A2780
Test: Antiproliferative activity against human A2780 cells after 72 hrs by MTT assay
Format: functional, cell-based
Settings: A2780, 72 h
How it was run: (§1)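 Cell proliferation IC50 reported as the mean of three independent determinations. BT474 is a breast line (HER2+++/HER1+); A2780 serves as a HER-independent control.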

Point of comparison: `CCc1c(NC(=O)OC[C@@H]2COCCN2)cn2ncnc(Nc3ccc4c(cnn4Cc4ccccc4)c3)c12`, IC50 4510 nM. Against it:
- CCC1=C2C(Nc3ccc4c(cnn4Cc4ccccc4)c3)=NC=NC2N=C1NC(=O)O[C@H]1CC[C@@](C)(N)CC1 (some centres undefined) — within 1.5-fold, 5220 nM

Biological target: Epidermal growth factor receptor (Homo sapiens, UniProt P00533)
Sequence (P00533 whole entry): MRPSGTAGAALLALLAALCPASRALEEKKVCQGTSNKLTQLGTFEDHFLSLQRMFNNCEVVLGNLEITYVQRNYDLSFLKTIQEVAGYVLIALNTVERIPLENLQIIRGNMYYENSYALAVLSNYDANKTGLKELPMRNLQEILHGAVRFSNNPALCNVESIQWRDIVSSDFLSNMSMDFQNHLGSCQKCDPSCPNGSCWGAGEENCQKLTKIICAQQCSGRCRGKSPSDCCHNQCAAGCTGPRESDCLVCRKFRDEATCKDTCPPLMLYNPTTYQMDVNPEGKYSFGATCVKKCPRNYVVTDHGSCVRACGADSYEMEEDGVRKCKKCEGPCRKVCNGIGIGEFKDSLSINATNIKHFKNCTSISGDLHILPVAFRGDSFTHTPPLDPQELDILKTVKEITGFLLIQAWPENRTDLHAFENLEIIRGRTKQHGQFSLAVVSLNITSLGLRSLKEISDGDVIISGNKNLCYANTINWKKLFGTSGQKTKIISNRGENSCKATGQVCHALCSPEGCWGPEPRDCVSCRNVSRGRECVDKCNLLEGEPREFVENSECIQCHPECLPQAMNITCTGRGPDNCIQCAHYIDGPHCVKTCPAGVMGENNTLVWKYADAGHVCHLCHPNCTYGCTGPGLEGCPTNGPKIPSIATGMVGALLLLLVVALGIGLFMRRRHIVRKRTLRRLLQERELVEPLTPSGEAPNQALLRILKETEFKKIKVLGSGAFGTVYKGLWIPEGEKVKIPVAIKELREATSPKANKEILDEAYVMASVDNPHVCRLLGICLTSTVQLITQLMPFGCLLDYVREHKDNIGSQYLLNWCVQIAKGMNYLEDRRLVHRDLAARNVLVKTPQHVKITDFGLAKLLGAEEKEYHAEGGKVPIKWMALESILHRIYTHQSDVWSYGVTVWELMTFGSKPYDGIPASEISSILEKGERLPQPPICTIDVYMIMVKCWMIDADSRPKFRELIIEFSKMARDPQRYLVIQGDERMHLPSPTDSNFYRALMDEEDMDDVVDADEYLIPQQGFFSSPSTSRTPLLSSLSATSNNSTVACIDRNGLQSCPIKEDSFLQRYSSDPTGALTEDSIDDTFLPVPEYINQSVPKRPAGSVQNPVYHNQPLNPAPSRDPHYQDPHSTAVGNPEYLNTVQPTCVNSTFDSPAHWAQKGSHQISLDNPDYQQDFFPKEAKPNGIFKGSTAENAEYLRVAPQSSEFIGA
Test: Inhibition of human recombinant HER1 expressed in Sf9 cells by liquid scintillation counting
Settings: not given

Point of comparison: `CCC1=C2C(Nc3ccc4c(cnn4Cc4ccccc4)c3)=NC=NC2N=C1NC(=O)O[C@H]1CC[C@@](C)(N)CC1` (some centres undefined), IC50 19 nM. Against it:
- CCc1c(NC(=O)OC[C@@H]2COCCN2)cn2ncnc(Nc3ccc4c(cnn4Cc4ccccc4)c3)c12 — 1.7-fold higher, 33 nM
- CCC1=C2C(Nc3ccc4c(cnn4Cc4ccccc4)c3)=NC=NC2N=C1NC(=O)OCCC1CCNCC1 (centres undefined) — 2.3-fold higher, 44 nM
- CCC1=C2C(Nc3ccc4c(cnn4Cc4ccccc4)c3)=NC=NC2N=C1NC(=O)OCCN1CCOCC1 (centres undefined) — 5.8-fold higher, 111 nM
- CCC1=C2C(Nc3ccc4c(cnn4Cc4ccccc4)c3)=NC=NC2N=C1NC(=O)OCCN1CCNCC1 (centres undefined) — within 1.5-fold, 21 nM
- CCC1=C2C(Nc3ccc4c(cnn4Cc4ccccc4)c3)=NC=NC2N=C1NC(=O)OCCN1CCCCC1 (centres undefined) — 2-fold higher, 38 nM

System: not listed separately
Test: Metabolic stability in mouse liver microsomes assessed per mg of protein at 10 uM after 10 mins
Format: ADME, Microsome
Settings: not given
How it was run: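 Mouse liver microsomes incubated with compound at 10 µM for 10 min; metabolic rate expressed as nmol/min/mg protein.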

Point of comparison: `CCC1=C2C(Nc3ccc4c(cnn4Cc4ccccc4)c3)=NC=NC2N=C1NC(=O)OCCN1CCCCC1` (centres undefined), Stability 0.27 nmol/min. Against it:
- CCc1c(NC(=O)OC[C@@H]2COCCN2)cn2ncnc(Nc3ccc4c(cnn4Cc4ccccc4)c3)c12 — lower, 0.14 nmol/min
- CCC1=C2C(Nc3ccc4c(cnn4Cc4ccccc4)c3)=NC=NC2N=C1NC(=O)OCCN1CCNCC1 (centres undefined) — lower, 0.1 nmol/min
- CCC1=C2C(Nc3ccc4c(cnn4Cc4ccccc4)c3)=NC=NC2N=C1NC(=O)O[C@H]1CC[C@@](C)(N)CC1 (some centres undefined) — lower, 0.02 nmol/min

System: not listed separately
Test: Antiproliferative activity against mouse SAL2 cells after 72 hrs by MTT assay
Format: functional, cell-based
Settings: SAL2, 72 h

Point of comparison: `CCC1=C2C(Nc3ccc4c(cnn4Cc4ccccc4)c3)=NC=NC2N=C1NC(=O)OCCN1CCOCC1` (centres undefined), IC50 500 nM. Against it:
- CCc1c(NC(=O)OC[C@@H]2COCCN2)cn2ncnc(Nc3ccc4c(cnn4Cc4ccccc4)c3)c12 — 2.9-fold lower, 170 nM
- CCC1=C2C(Nc3ccc4c(cnn4Cc4ccccc4)c3)=NC=NC2N=C1NC(=O)OCCC1CCNCC1 (centres undefined) — within 1.5-fold, 490 nM
- CCC1=C2C(Nc3ccc4c(cnn4Cc4ccccc4)c3)=NC=NC2N=C1NC(=O)OCCN1CCNCC1 (centres undefined) — 2-fold lower, 250 nM
- CCC1=C2C(Nc3ccc4c(cnn4Cc4ccccc4)c3)=NC=NC2N=C1NC(=O)O[C@H]1CC[C@@](C)(N)CC1 (some centres undefined) — within 1.5-fold, 370 nM
- CCC1=C2C(Nc3ccc4c(cnn4Cc4ccccc4)c3)=NC=NC2N=C1NC(=O)OCCN1CCCCC1 (centres undefined) — within 1.5-fold, 380 nM

System: Mus musculus
Test: Plasma concentration in BALB/c mouse at 50 mg/kg, po
Format: ADME, organism-based
Parameters: dose 50 mg/kg, route oral
Settings: in vivo
How it was run: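 Compound given orally at 50 mg/kg as a solution in PEG400/Tween80/water (40:10:50) to three Balb/C mice. Plasma sampled over 4 h after dosing; AUC(0-4h), Cmax and 4 h concentration reported.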

Point of comparison: `CCC1=C2C(Nc3ccc4c(cnn4Cc4ccccc4)c3)=NC=NC2N=C1NC(=O)O[C@H]1CC[C@@](C)(N)CC1` (some centres undefined), concentration 460 nM. Against it:
- CCc1c(NC(=O)OC[C@@H]2COCCN2)cn2ncnc(Nc3ccc4c(cnn4Cc4ccccc4)c3)c12 — 5.7-fold higher, 2600 nM
- CCC1=C2C(Nc3ccc4c(cnn4Cc4ccccc4)c3)=NC=NC2N=C1NC(=O)OCCC1CCNCC1 (centres undefined) — 4.2-fold lower, 110 nM
- CCC1=C2C(Nc3ccc4c(cnn4Cc4ccccc4)c3)=NC=NC2N=C1NC(=O)OCCN1CCOCC1 (centres undefined) — 11-fold higher, 4900 nM
- CCC1=C2C(Nc3ccc4c(cnn4Cc4ccccc4)c3)=NC=NC2N=C1NC(=O)OCCN1CCNCC1 (centres undefined) — 1.5-fold lower, 300 nM
- CCC1=C2C(Nc3ccc4c(cnn4Cc4ccccc4)c3)=NC=NC2N=C1NC(=O)OCCN1CCCCC1 (centres undefined) — 2.8-fold higher, 1300 nM

System: not listed separately
Test: Cmax in BALB/c mouse at 50 mg/kg, po
Format: ADME, organism-based
Parameters: dose 50 mg/kg, route oral
Settings: in vivo

Point of comparison: `CCC1=C2C(Nc3ccc4c(cnn4Cc4ccccc4)c3)=NC=NC2N=C1NC(=O)OCCN1CCNCC1` (centres undefined), Cmax 300 nM. Against it:
- CCc1c(NC(=O)OC[C@@H]2COCCN2)cn2ncnc(Nc3ccc4c(cnn4Cc4ccccc4)c3)c12 — 12-fold higher, 3500 nM
- CCC1=C2C(Nc3ccc4c(cnn4Cc4ccccc4)c3)=NC=NC2N=C1NC(=O)OCCC1CCNCC1 (centres undefined) — within 1.5-fold, 250 nM
- CCC1=C2C(Nc3ccc4c(cnn4Cc4ccccc4)c3)=NC=NC2N=C1NC(=O)OCCN1CCOCC1 (centres undefined) — 37-fold higher, 11000 nM
- CCC1=C2C(Nc3ccc4c(cnn4Cc4ccccc4)c3)=NC=NC2N=C1NC(=O)O[C@H]1CC[C@@](C)(N)CC1 (some centres undefined) — 1.6-fold higher, 480 nM
- CCC1=C2C(Nc3ccc4c(cnn4Cc4ccccc4)c3)=NC=NC2N=C1NC(=O)OCCN1CCCCC1 (centres undefined) — 5.7-fold higher, 1700 nM

System: BT-474
Test: Antiproliferative activity against human BT474 cells after 72 hrs by MTT assay
Format: functional, cell-based
Settings: BT-474, 72 h
How it was run: as §1

Point of comparison: `CCC1=C2C(Nc3ccc4c(cnn4Cc4ccccc4)c3)=NC=NC2N=C1NC(=O)OCCN1CCNCC1` (centres undefined), IC50 71 nM. Against it:
- CCc1c(NC(=O)OC[C@@H]2COCCN2)cn2ncnc(Nc3ccc4c(cnn4Cc4ccccc4)c3)c12 — 5.9-fold higher, 420 nM
- CCC1=C2C(Nc3ccc4c(cnn4Cc4ccccc4)c3)=NC=NC2N=C1NC(=O)OCCC1CCNCC1 (centres undefined) — 1.8-fold higher, 130 nM
- CCC1=C2C(Nc3ccc4c(cnn4Cc4ccccc4)c3)=NC=NC2N=C1NC(=O)OCCN1CCOCC1 (centres undefined) — 7.7-fold higher, 550 nM
- CCC1=C2C(Nc3ccc4c(cnn4Cc4ccccc4)c3)=NC=NC2N=C1NC(=O)O[C@H]1CC[C@@](C)(N)CC1 (some centres undefined) — 1.8-fold higher, 130 nM
- CCC1=C2C(Nc3ccc4c(cnn4Cc4ccccc4)c3)=NC=NC2N=C1NC(=O)OCCN1CCCCC1 (centres undefined) — 4.4-fold higher, 310 nM

System: not listed separately
Test: AUC (0 to 4 hrs) in BALB/c mouse at 50 mg/kg, po
Format: ADME, organism-based
Parameters: time < 4 hr, dose 50 mg/kg, route oral
Settings: plasma

Point of comparison: `CCc1c(NC(=O)OC[C@@H]2COCCN2)cn2ncnc(Nc3ccc4c(cnn4Cc4ccccc4)c3)c12`, AUC(0-t) at 4 h 11 µM·h. Against it:
- CCC1=C2C(Nc3ccc4c(cnn4Cc4ccccc4)c3)=NC=NC2N=C1NC(=O)OCCC1CCNCC1 (centres undefined) — 21-fold lower, 0.53 µM·h
- CCC1=C2C(Nc3ccc4c(cnn4Cc4ccccc4)c3)=NC=NC2N=C1NC(=O)OCCN1CCOCC1 (centres undefined) — 2.6-fold higher, 29 µM·h
- CCC1=C2C(Nc3ccc4c(cnn4Cc4ccccc4)c3)=NC=NC2N=C1NC(=O)OCCN1CCNCC1 (centres undefined) — 18-fold lower, 0.62 µM·h
- CCC1=C2C(Nc3ccc4c(cnn4Cc4ccccc4)c3)=NC=NC2N=C1NC(=O)O[C@H]1CC[C@@](C)(N)CC1 (some centres undefined) — 6.2-fold lower, 1.76 µM·h
- CCC1=C2C(Nc3ccc4c(cnn4Cc4ccccc4)c3)=NC=NC2N=C1NC(=O)OCCN1CCCCC1 (centres undefined) — 2-fold lower, 5.5 µM·h

System: NCI-N87
Test: Antiproliferative activity against human NCI-N87 cells after 72 hrs by MTT assay
Format: functional, cell-based
Settings: NCI-N87, 72 h

Point of comparison: `CCC1=C2C(Nc3ccc4c(cnn4Cc4ccccc4)c3)=NC=NC2N=C1NC(=O)OCCC1CCNCC1` (centres undefined), IC50 210 nM. Against it:
- CCc1c(NC(=O)OC[C@@H]2COCCN2)cn2ncnc(Nc3ccc4c(cnn4Cc4ccccc4)c3)c12 — 1.7-fold higher, 350 nM
- CCC1=C2C(Nc3ccc4c(cnn4Cc4ccccc4)c3)=NC=NC2N=C1NC(=O)OCCN1CCOCC1 (centres undefined) — 2.5-fold higher, 520 nM
- CCC1=C2C(Nc3ccc4c(cnn4Cc4ccccc4)c3)=NC=NC2N=C1NC(=O)OCCN1CCNCC1 (centres undefined) — 2.1-fold lower, 100 nM
- CCC1=C2C(Nc3ccc4c(cnn4Cc4ccccc4)c3)=NC=NC2N=C1NC(=O)O[C@H]1CC[C@@](C)(N)CC1 (some centres undefined) — within 1.5-fold, 170 nM
- CCC1=C2C(Nc3ccc4c(cnn4Cc4ccccc4)c3)=NC=NC2N=C1NC(=O)OCCN1CCCCC1 (centres undefined) — 1.9-fold higher, 390 nM
